Results from ChEMBL document CHEMBL1141693, “Discovery of benzoylpiperazines as a novel class of potent and selective GlyT1 inhibitors” (Bioorg Med Chem Lett, 2008).
≈ marks a conversion by molar mass, not a printed value.

Target: T1, Sodium- and chloride-dependent glycine transporter 1 (Homo sapiens, UniProt P48067)
T1 sequence (P48067 whole entry): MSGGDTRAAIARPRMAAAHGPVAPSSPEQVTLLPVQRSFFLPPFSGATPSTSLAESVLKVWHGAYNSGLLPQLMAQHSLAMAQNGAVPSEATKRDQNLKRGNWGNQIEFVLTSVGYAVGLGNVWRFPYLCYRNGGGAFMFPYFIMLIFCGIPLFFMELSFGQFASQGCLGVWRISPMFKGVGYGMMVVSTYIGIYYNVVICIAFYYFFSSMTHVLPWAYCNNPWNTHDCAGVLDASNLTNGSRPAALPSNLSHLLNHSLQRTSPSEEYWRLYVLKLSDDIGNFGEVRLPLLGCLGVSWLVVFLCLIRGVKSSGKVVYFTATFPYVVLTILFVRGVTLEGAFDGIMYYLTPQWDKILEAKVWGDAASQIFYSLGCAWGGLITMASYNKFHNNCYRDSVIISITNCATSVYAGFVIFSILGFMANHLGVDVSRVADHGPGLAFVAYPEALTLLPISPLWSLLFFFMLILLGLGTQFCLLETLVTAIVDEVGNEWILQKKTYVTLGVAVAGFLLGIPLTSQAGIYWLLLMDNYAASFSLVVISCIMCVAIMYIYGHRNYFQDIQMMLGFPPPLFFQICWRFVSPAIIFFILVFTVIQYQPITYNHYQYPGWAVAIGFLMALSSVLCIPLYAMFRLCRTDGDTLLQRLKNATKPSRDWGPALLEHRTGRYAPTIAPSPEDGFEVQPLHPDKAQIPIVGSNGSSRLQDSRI
Assay: Inhibition of [3H]glycine uptake at human glycine transporter 1 expressed in CHO cells by scintillation counter
Format: cell-based

Row | SMILES | EC50
1 | O=C(c1cc([N+](=O)[O-])ccc1N1CCOCC1)N1CCN(c2cccc(Cl)c2)CC1 | 700 nM
2 | O=C(c1cc([N+](=O)[O-])ccc1N1CCOCC1)N1CCN(c2ccc(C(F)(F)F)cc2F)CC1 | 41 nM
3 | CC(=O)c1ccc(N2CCN(C(=O)c3cc(S(C)(=O)=O)ccc3SC(C)C)CC2)c(F)c1 | 15 nM
4 | CC(=O)c1ccc(N2CCN(C(=O)c3cc([N+](=O)[O-])ccc3NC(C)C)CC2)c(F)c1 | 2 nM
5 | O=C(c1cc([N+](=O)[O-])ccc1N1CCOCC1)N1CCN(c2ccc(Cl)cc2)CC1 | 310 nM
6 | COc1ccccc1N1CCN(C(=O)c2cc([N+](=O)[O-])ccc2N2CCOCC2)CC1 | > 10000 nM
7 | Cc1ccc(N2CCN(C(=O)c3cc([N+](=O)[O-])ccc3N3CCOCC3)CC2)cc1 | 2900 nM
8 | O=C(c1cc([N+](=O)[O-])ccc1N1CCOCC1)N1CCN(c2ncc(C(F)(F)F)cc2Cl)CC1 | 47 nM
9 | COc1ccc(N2CCN(C(=O)c3cc([N+](=O)[O-])ccc3N3CCOCC3)CC2)cc1 | 1300 nM
10 | CC(=O)c1ccc(N2CCN(C(=O)c3cc([N+](=O)[O-])ccc3NCC3CCCCC3)CC2)c(F)c1 | > 10000 nM
11 | CC(=O)c1ccc(N2CCN(C(=O)c3cc(N)ccc3N3CCOCC3)CC2)c(F)c1 | > 30000 nM
12 | CS(=O)(=O)c1ccc(N2CCN(C(=O)c3cc([N+](=O)[O-])ccc3N3CCOCC3)CC2)cc1 | 110 nM
13 | N#Cc1ccc(N2CCN(C(=O)c3cc([N+](=O)[O-])ccc3N3CCOCC3)CC2)cc1 | 78 nM
14 | CC(=O)c1ccc(N2CCN(C(=O)c3cc(C(F)(F)F)ccc3N3CCOCC3)CC2)c(F)c1 | 26000 nM
15 | COc1cccc(N2CCN(C(=O)c3cc([N+](=O)[O-])ccc3N3CCOCC3)CC2)c1 | 530 nM
16 | Cc1cccc(N2CCN(C(=O)c3cc([N+](=O)[O-])ccc3N3CCOCC3)CC2)c1 | 1100 nM
17 | CC(=O)c1ccc(N2CCN(C(=O)c3cc(S(C)(=O)=O)ccc3OC(C)C)CC2)c(F)c1 | 39 nM
18 | O=C(c1cc([N+](=O)[O-])ccc1N1CCOCC1)N1CCN(c2ccc(C(F)(F)F)c(Cl)n2)CC1 | 33 nM
19 | CC(C)Oc1ccc(S(C)(=O)=O)cc1C(=O)N1CCN(c2ccc(C(F)(F)F)cc2)CC1 | 82 nM
20 | O=C(c1cc([N+](=O)[O-])ccc1N1CCOCC1)N1CCN(c2ccc(C(F)(F)F)cc2)CC1 | 100 nM
21 | CC(=O)c1ccc(N2CCN(C(=O)c3cccc([N+](=O)[O-])c3)CC2)c(F)c1 | 32000 nM
22 | CC(=O)c1ccc(N2CCN(C(=O)c3cc([N+](=O)[O-])ccc3N3CCCCC3)CC2)c(F)c1 | 1 nM

Target: T2, Sodium- and chloride-dependent glycine transporter 2 (Homo sapiens, UniProt Q9Y345)
T2 sequence (Q9Y345 whole entry): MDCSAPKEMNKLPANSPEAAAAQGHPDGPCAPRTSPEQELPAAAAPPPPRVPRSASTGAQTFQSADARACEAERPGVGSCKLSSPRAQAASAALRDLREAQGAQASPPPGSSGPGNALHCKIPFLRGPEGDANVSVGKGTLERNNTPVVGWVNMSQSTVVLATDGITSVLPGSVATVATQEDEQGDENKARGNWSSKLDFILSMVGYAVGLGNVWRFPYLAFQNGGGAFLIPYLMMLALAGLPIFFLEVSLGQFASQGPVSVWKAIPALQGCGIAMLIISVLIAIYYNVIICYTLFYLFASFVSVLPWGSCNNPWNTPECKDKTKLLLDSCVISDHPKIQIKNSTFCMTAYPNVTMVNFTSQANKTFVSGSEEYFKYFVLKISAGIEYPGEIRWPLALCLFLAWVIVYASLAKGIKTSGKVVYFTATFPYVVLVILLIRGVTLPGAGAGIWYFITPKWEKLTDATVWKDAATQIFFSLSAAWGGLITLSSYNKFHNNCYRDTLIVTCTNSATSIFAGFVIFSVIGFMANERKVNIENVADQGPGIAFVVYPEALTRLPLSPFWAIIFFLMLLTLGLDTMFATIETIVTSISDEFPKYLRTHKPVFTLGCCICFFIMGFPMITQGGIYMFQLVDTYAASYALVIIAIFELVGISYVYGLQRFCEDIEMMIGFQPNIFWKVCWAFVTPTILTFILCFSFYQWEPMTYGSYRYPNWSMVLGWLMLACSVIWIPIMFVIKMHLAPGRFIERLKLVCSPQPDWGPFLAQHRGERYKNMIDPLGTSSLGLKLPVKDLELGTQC
Assay: Inhibition of [3H]glycine uptake at human glycine transporter 2 expressed in CHO cells by scintillation counter
Format: cell-based
Outline: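 [³H]-glycine uptake inhibition in cells transfected with human GlyT2 cDNA. EC50 is the average of at least two independent experiments.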

Row | SMILES | EC50
23 | O=C(c1cc([N+](=O)[O-])ccc1N1CCOCC1)N1CCN(c2cccc(Cl)c2)CC1 | 3100 nM
24 | O=C(c1cc([N+](=O)[O-])ccc1N1CCOCC1)N1CCN(c2ccc(C(F)(F)F)cc2F)CC1 | 29000 nM
25 | CC(=O)c1ccc(N2CCN(C(=O)c3cc(S(C)(=O)=O)ccc3SC(C)C)CC2)c(F)c1 | > 30000 nM
26 | CC(=O)c1ccc(N2CCN(C(=O)c3cc([N+](=O)[O-])ccc3NC(C)C)CC2)c(F)c1 | 10000 nM
27 | O=C(c1cc([N+](=O)[O-])ccc1N1CCOCC1)N1CCN(c2ccc(Cl)cc2)CC1 | 1170 nM
28 | COc1ccccc1N1CCN(C(=O)c2cc([N+](=O)[O-])ccc2N2CCOCC2)CC1 | 13400 nM
29 | Cc1ccc(N2CCN(C(=O)c3cc([N+](=O)[O-])ccc3N3CCOCC3)CC2)cc1 | 7700 nM
30 | O=C(c1cc([N+](=O)[O-])ccc1N1CCOCC1)N1CCN(c2ncc(C(F)(F)F)cc2Cl)CC1 | > 30000 nM
31 | COc1ccc(N2CCN(C(=O)c3cc([N+](=O)[O-])ccc3N3CCOCC3)CC2)cc1 | 11400 nM
32 | CC(=O)c1ccc(N2CCN(C(=O)c3cc(N)ccc3N3CCOCC3)CC2)c(F)c1 | > 30000 nM
33 | CS(=O)(=O)c1ccc(N2CCN(C(=O)c3cc([N+](=O)[O-])ccc3N3CCOCC3)CC2)cc1 | 2100 nM
34 | N#Cc1ccc(N2CCN(C(=O)c3cc([N+](=O)[O-])ccc3N3CCOCC3)CC2)cc1 | 1100 nM
35 | CC(=O)c1ccc(N2CCN(C(=O)c3cc(C(F)(F)F)ccc3N3CCOCC3)CC2)c(F)c1 | 11000 nM
36 | COc1cccc(N2CCN(C(=O)c3cc([N+](=O)[O-])ccc3N3CCOCC3)CC2)c1 | 8300 nM
37 | Cc1cccc(N2CCN(C(=O)c3cc([N+](=O)[O-])ccc3N3CCOCC3)CC2)c1 | 4000 nM
38 | CC(=O)c1ccc(N2CCN(C(=O)c3cc(S(C)(=O)=O)ccc3OC(C)C)CC2)c(F)c1 | > 30000 nM
39 | O=C(c1cc([N+](=O)[O-])ccc1N1CCOCC1)N1CCN(c2ccc(C(F)(F)F)c(Cl)n2)CC1 | 24000 nM
40 | O=C(c1cc([N+](=O)[O-])ccc1N1CCOCC1)N1CCN(c2ccc(C(F)(F)F)cc2)CC1 | 3300 nM
41 | CC(=O)c1ccc(N2CCN(C(=O)c3cccc([N+](=O)[O-])c3)CC2)c(F)c1 | 24500 nM
42 | CC(=O)c1ccc(N2CCN(C(=O)c3cc([N+](=O)[O-])ccc3N3CCCCC3)CC2)c(F)c1 | 4000 nM

Species on record: Homo sapiens
Assay: Selectivity ratio of IC50 for human glycine transporter 2 to IC50 for human glycine transporter 1
Outline: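 [³H]-glycine uptake inhibition in cells transfected with human GlyT1 or human GlyT2 cDNA. Each EC50 is the average of at least two independent experiments. Selectivity is the ratio of GlyT2 EC50 to GlyT1 EC50.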

Row | SMILES | Ratio EC50
43 | CC(=O)c1ccc(N2CCN(C(=O)c3cc(C(F)(F)F)ccc3N3CCOCC3)CC2)c(F)c1 | 0.4

Test system: not listed separately
Assay: Aqueous solubility in phosphate buffer at pH 6.5 by lyophilization solubility assay
Format: physicochemical
Outline: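 Aqueous solubility was measured at pH 6.5 in a lyophilization solubility assay.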

Row | SMILES | solubility
44 | CC(C)Oc1ccc(S(C)(=O)=O)cc1C(=O)N1CCN(c2ccc(C(F)(F)F)cc2)CC1 | 62 µg/mL (≈ 132 µM)

Test system: Liver microsomes
Assay: Metabolic stability in human liver microsomes assessed as intrinsic clearance per […] of protein
Format: ADME, Microsome
Outline: (§1)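 Intrinsic clearance measured in liver microsomes from rat, mouse or human, expressed per mg microsomal protein.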

Row | SMILES | clearance
45 | CC(C)Oc1ccc(S(C)(=O)=O)cc1C(=O)N1CCN(c2ccc(C(F)(F)F)cc2)CC1 | 0 µL/min/mg

Test system: not listed separately
Assay: Metabolic stability in mouse liver microsomes assessed as intrinsic clearance per […] of protein
Format: ADME, Microsome
Outline: as §1

Row | SMILES | clearance
46 | CC(C)Oc1ccc(S(C)(=O)=O)cc1C(=O)N1CCN(c2ccc(C(F)(F)F)cc2)CC1 | 0 µL/min/mg
